Data on 15 compounds can be found in ChEMBL document CHEMBL3272219, “Chemistry and antibacterial activity of nitrobenzofurans” (J Med Chem, 1976).

Series [1] is described as follows: Half life of the compound in 5% Me2SO-Jensen's minimal media at 0.7 to 2 X 10^-4 M at pH 7 by spectrophotometric analysis. The series is classed as physicochemical. The gist of the method:
(§1)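 Solvolysis was run at 37 ± 0.5° in Jensen's minimal medium at pH 7.0 with 5% Me2SO final, starting from 0.7–2.0 × 10^-4 M compound. Absorbance was followed at a preselected wavelength. Benzofuran concentration was calculated every half hour from substrate and product extinction coefficients. Data were fitted to a first-order rate law, with a 95% confidence range on the rate constant.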

Series [2] in a line: Ratio of antibacterial activity against Escherichia coli B cultured in Jensen's minimal media to antibacterial activity against Escherichia coli Br cultured in Penassay broth. The series is classed as functional.
Series [3] in a line: Stability of the compound in aqueous solution. Conditions: buffer. It is filed as physicochemical. The gist of the method:
as §1

Series [4] concerns Enterococcus faecalis. As to the kind of experiment: Antibacterial activity against Streptococcus faecalis after 6 hrs by turbidimetric analysis. It is filed as functional. In a few lines:
(§2)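 Overnight Penassay broth culture adjusted to 60% transmittance, diluted 10 ml into 900 ml broth; 4.5 ml inoculum added to 0.5 ml compound in 10% Me2SO. Nine-step dilution series (1 to 0.031), four replicates each, with positive and negative controls. Incubation at 37°, stationary except P. aeruginosa. Turbidity read at 660 nm after 6 hr. MIC taken as the lowest concentration giving >90% T.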

The test system of series [5] is Escherichia coli. The series is described as follows: Antibacterial activity against nitrofuran reductase-deficient Escherichia coli Br 207 after 6 hrs by turbidimetric analysis. The series is classed as functional. Conditions: Br 207, 6 h. The gist of the method: as §2
Series [6] relates to Escherichia coli. The series is described as follows: Antibacterial activity against Escherichia coli B after 6 hrs by turbidimetric analysis. The series is classed as functional. In a few lines: as §2
The test system of series [7] is Escherichia coli. The series is described as follows: Antibacterial activity against Escherichia coli Br cultured in Penassay broth assessed as effect on lag time after 9 hrs by turbidimetric analysis. The series is classed as functional, organism-based. The gist of the method:
(§3)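 Cultures in Penassay broth at 37° with compound added from 10% Me2SO and monitored at 660 nm every 20 min for 9 hr after inoculation. For each concentration, the log A660 vs time plot was extrapolated to A = 0.05. Time from inoculation to that point was taken as the lag time, which was then plotted against concentration.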

Series [8] concerns Staphylococcus aureus. The series is described as follows: Antibacterial activity against Staphylococcus aureus cultured in Penassay broth assessed as effect on lag time after 9 hrs by turbidimetric analysis. The series is classed as functional, organism-based. The gist of the method:
as §3

Series [9] has as its system Staphylococcus aureus. The series is described as follows: Antibacterial activity against Staphylococcus aureus after 6 hrs by turbidimetric analysis. The series is classed as functional. In a few lines: as §2
Series [10] has as its system Providencia rettgeri. The series is described as follows: Antibacterial activity against Proteus rettgeri after 6 hrs by turbidimetric analysis. The series is classed as functional. The gist of the method:
as §2

Series [11] has as its system Klebsiella pneumoniae. As to the kind of experiment: Antibacterial activity against Klebsiella pneumoniae cultured in Penassay broth assessed as effect on lag time after 9 hrs by turbidimetric analysis. It is filed as functional, organism-based. In a few lines:
as §3

Series [12] deals with Proteus mirabilis. The series is described as follows: Antibacterial activity against Proteus mirabilis after 6 hrs by turbidimetric analysis. The series is classed as functional. The gist of the method:
as §2

The subject of series [13] is Klebsiella pneumoniae. The series is described as follows: Antibacterial activity against Klebsiella pneumoniae after 6 hrs by turbidimetric analysis. The series is classed as functional. In a few lines: as §2
Series [14] in a line: Half life of the compound in 40% Me2SO-Jensen's minimal media at 0.7 to 2 X 10^-4 M at pH 6 by spectrophotometric analysis. The series is classed as physicochemical.
Series [15] has as its system Pseudomonas aeruginosa. As to the kind of experiment: Antibacterial activity against Pseudomonas aeruginosa after 6 hrs by turbidimetric analysis. It is filed as functional. The gist of the method:
as §2

Series [16] deals with Escherichia coli. The series is described as follows: Antibacterial activity against Escherichia coli Br cultured in Penassay broth assessed as time required for growth suppression at 4.4 X 10^-5 M compound added in early log phase of growth by turbidimetric analysis. It is filed as functional.
Series [17] can be described thus: Half life of the compound in 10% Me2SO-Jensen's minimal media at 0.7 to 2 X 10^-4 M at pH 6 by spectrophotometric analysis. It is filed as physicochemical.
Series [18] is described as follows: Half life of the compound in 20% Me2SO-Jensen's minimal media at 0.7 to 2 X 10^-4 M at pH 6 by spectrophotometric analysis. The series is classed as physicochemical.
The test system of series [19] is Escherichia coli. The series is described as follows: Antibacterial activity against Escherichia coli Br after 6 hrs by turbidimetric analysis. It is filed as functional. In a few lines: as §2
Series [20] has as its system Escherichia coli. The series is described as follows: Antibacterial activity against Escherichia coli Br assessed as decrease in viability at 7.7 X 10^-5 M after 2 hrs. It is filed as functional, organism-based.
The subject of series [21] is Escherichia coli. The series is described as follows: Antibacterial activity against Escherichia coli Br cultured in Penassay broth assessed as time required for growth suppression at 4.4 X 10^-5 M compound added in late log phase of growth by turbidimetric analysis. It is filed as functional.
The nature of series [22]: Half life of the compound in 5% Me2SO-Jensen's minimal media at 0.7 to 2 X 10^-4 M at pH 6 by spectrophotometric analysis. It is filed as physicochemical.
In series [23] the test system is Escherichia coli. The series is described as follows: Antibacterial activity against Escherichia coli B cultured in Jensen's minimal media assessed as growth inhibition by turbidimetric analysis. It is filed as functional, organism-based. The gist of the method: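 E. coli B, grown overnight in Jensen's minimal medium, was subcultured at 37° with shaking to 70% T. 1 ml of culture was added to 8 ml Jensen's broth (pH 7) plus 1 ml compound in 10% Me2SO. Five concentrations (dilution series 1–0.1) and a 1% Me2SO control were run. Turbidity was monitored with agitation. Log A vs time gave % inhibition, and IC50 came from log concentration–probability plots.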

The test system of series [24] is Escherichia coli. The series is described as follows: Antibacterial activity against Escherichia coli B cultured in Jensen's minimal media assessed as growth inhibition at < 2 X 10^-5 M by turbidimetric analysis. It is filed as functional, organism-based.
The test system of series [25] is Escherichia coli. The series is described as follows: Antibacterial activity against Escherichia coli B cultured in Jensen's minimal media assessed as growth inhibition by turbidimetric analysis in presence of vitamin-free casamino acids and tryptophan. It is filed as functional, organism-based. The gist of the method: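 Same minimal-medium turbidity assay with E. coli B: a 70% T culture was mixed with compound in Me2SO in Jensen's broth (pH 7) and read with agitation. Vitamin-free casamino acids (1.2 g/l) and tryptophan (200 mg/l) were added to the minimal broth.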

≈ marks a conversion by molar mass, not a printed value. Calls of active or inactive are those of the source.

In general, half-life refers to the time needed for the level to fall by half in the phase considered. As for `Cc1oc2ccc([N+](=O)[O-])cc2c1[N+](=O)[O-]`, the half-life in series [1] is 0.89 h. Also, the Ratio in series [2] is reported as above 10. In series [3], the Stability result is “Unstable”.
For orientation: MIC means the smallest concentration in the dilution series that meets the test's criterion for growth inhibition. A higher MIC goes with a less susceptible organism. With `Cc1oc2c([N+](=O)[O-])cccc2c1[N+](=O)[O-]`, the MIC came out at 3.75 µg/mL (≈ 16.9 µM) in series [4]; 1.87 µg/mL (≈ 8.42 µM) in [5]; 1.87 µg/mL (≈ 8.42 µM) in series [6]; 2.5 µg/mL (≈ 11.3 µM) in series [9]; 7.5 µg/mL (≈ 33.8 µM) in [10]; 6.25 µg/mL (≈ 28.1 µM) in series [12]. Moreover, the MIC is 5 µg/mL (≈ 22.5 µM) in [13], above 10 µg/mL in series [15] and 1.87 µg/mL (≈ 8.42 µM) in series [19]. For the same compound, the result in [7], in series [8] and in series [11] was Active. The half-life in series [1] is 1.37 h; in series [14], 1.51 h; in series [17] it was 1.95 h; in series [18] it was 1.78 h; in series [22] it was 2.1 h. Moreover, in series [2], the Ratio is listed as above 10. The Stability entry in [3] is “Unstable”. Further, the Time in series [16] worked out at 6 h; in series [21], 3 h. For the same compound, the outcome in series [20] was inactive.
For the compound `NC(=O)N/N=C/c1ccc([N+](=O)[O-])o1` [NITROFURAZONE], the MIC was 50 µg/mL (≈ 252 µM) in series [4]; 18.7 µg/mL (≈ 94.4 µM) in series [5]; 5 µg/mL (≈ 25.2 µM) in [6]; 5 µg/mL (≈ 25.2 µM) in series [9]; above 100 µg/mL in series [10]; 50 µg/mL (≈ 252 µM) in [12]. For the same compound, the MIC is 10 µg/mL (≈ 50.5 µM) in series [13], above 100 µg/mL in series [15] and 5 µg/mL (≈ 25.2 µM) in series [19]. The result in series [7] was inactive.
As for `Cc1oc2c([N+](=O)[O-])cccc2c1C#N`, the “growth inhibition (GI)” value in series [23] is “inactive”.
As to `Cc1oc2ccccc2c1[N+](=O)[O-]`, in series [1], the half-life is 3.34 h. The Ratio in series [2] is above 10. For the same compound, the Stability result in series [3] is “Unstable”.
Compound `Cc1oc2c(NC(=O)C(F)(F)F)cccc2c1[N+](=O)[O-]` had a half-life in series [1] of 2.88 h. Also, the “growth inhibition (GI)” value in series [24] and in series [25] was “inactive” in each case. For the same compound, the Stability entry in series [3] is “Unstable”.
On to `Cc1oc2c([N+](=O)[O-])cccc2c1Br`, for which, in series [23], the “growth inhibition (GI)” value is “inactive”.
Turning to `Cc1oc2c(Br)cccc2c1[N+](=O)[O-]`, the Ratio in series [2] is on record as above 10. For the same compound, the Stability result in series [3] was “Unstable”.
`Cc1cc2cccc(Br)c2o1`: in series [23], the “growth inhibition (GI)” value was “inactive”.
Same read-out and setting: next, `Cc1cc2cccc(N)c2o1`: “inactive”; `Cc1oc2c([N+](=O)[O-])cccc2c1C(N)=O`: “inactive”; `Cc1oc2c([N+](=O)[O-])cccc2c1C(=O)O`: “inactive”.
As to `Cc1oc2c(C(F)(F)F)cccc2c1[N+](=O)[O-]`, the half-life in series [1] is 1.48 h. Further, in series [2], the Ratio is given as above 10. Further, the Stability result in series [3] was “Unstable”.
For `Cc1oc2c(C(N)=O)cccc2c1[N+](=O)[O-]` the same measures were 1.91 h, above 10 and “Unstable”.
For the compound `Cc1cc2cccc([N+](=O)[O-])c2o1`, the “growth inhibition (GI)” value in [23] was “inactive”.
